Screens as filed in PubChem.
KLF5 inhibitor: kruppel-like factor 5 inhibition. inhibition, % at 5 µM. AID 1700. 290,000 compounds, 0.23% hits. DLD-1 KLF5 promoter-luciferase reporter, luminescence;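 active = inhibition above a per-plate limit of that plate's mean compound inhibition plus 3 SD, cut at about 60% in these data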;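 also: 0% = DMSO wells and 100% = LY294002 at 200 µM; higher means less KLF5 promoter-driven luciferase light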
BaF3 parental: reduces parental Ba/F3 cell viability, JAK2V617F counter-screen; CellTiter-Glo ATP luminescence; inhibition, % at 5.6 µM; 220,000 compounds, 1.1% hits; AID 1486;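 active = inhibition above a per-campaign cutoff, the mean inhibition of all tested compounds plus 3 SD, cut at about 27% in these data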;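 also: 0% = DMSO wells and 100% = JAK Inhibitor I control wells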
MT stabilizer: microtubule stabilizers in HeLa cells. HeLa tubulin immunostaining HCS, 24 h; share of cells brighter than vehicle mean+2SD. % tubulin-high responders, % at 10 µM. 200,000 compounds, 0.83% hits;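 active = plate Z-score above 3 for both tubulin-high and condensed-nucleus cell shares, with cell loss under 80%, at 10 µM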;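 also: anti alpha tubulin signal scored within the nucleus-defined area of each cell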
IEC-6 tox: IEC-6 cytotoxicity, counter-screen for KLF5 inhibitors; luminescence viability; AID 1825; 290,000 compounds, 0.78% hits; inhibition, % at 5 µM; in the data active = inhibition above about 22%;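 also: 0% = plate median of test compound wells and 100% = cytotoxic reference compound wells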
Ba/F3 V617F tox: reduce viability of Ba/F3 cells dependent on JAK2V617F; Ba/F3 EpoR-JAK2V617F viability, ATP luminescence; inhibition, % at 5.6 µM; 220,000 compounds, 1.1% hits; AID 1446;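 active = inhibition above the campaign mean plus 3 SD over all tested compounds, cut at about 24% in these data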;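 also: cytokine-independent growth of Ba/F3 cells driven by EpoR plus mutant JAK2; 0% = DMSO-treated cells and 100% = JAK inhibitor I control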
b-catenin transl: alters nuclear translocation of beta-catenin in HeLa cells | immunofluorescence imaging | nuclear translocation activity, % at 5 µM | 190,000 compounds, 0.3% hits | AID 1665;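 active = nuclear translocation activity above 50% at 5 µM, with a well cell count of 50 or more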;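 also: per-cell ratio of nuclear to cytoplasmic median beta-catenin stain intensity; plate controls were DMSO negative control for no effect and GSK-3 inhibitor IX positive control for full effect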
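System: HeLa cells, endogenous beta-catenin; compound dosing: 5 µM primary single dose, 0.1% DMSO, 0.02–20 µM confirmation series; incubation: 24 h compound exposure at 37°C, 5% CO2; signal: beta-catenin immunofluorescence imaging with DAPI; evaluation: % activation, nuclear-to-cytoplasmic median beta-catenin signal ratio per cell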
* = called active by the depositor. This is a sample that favours compounds with a hit; in the whole collection about 2.1% have one here.

How did O=C(Nc1ccc(OCC(F)(F)C(F)F)c(C(F)(F)F)c1)c1ccccc1O do in these assays?
KLF5 inhibitor: 4.3; BaF3 parental: 86.6*; MT stabilizer: 3.3; IEC-6 tox: 2.3; Ba/F3 V617F tox: 47.6*; b-catenin transl: 0.7

How did Cc1ccc(C(=O)NC2CCN(S(=O)(=O)c3ccccc3)CC2)cc1 do in these assays?
KLF5 inhibitor: -4.0; BaF3 parental: 4.0; MT stabilizer: 1.8; IEC-6 tox: -6.7; Ba/F3 V617F tox: -3.2; b-catenin transl: 0.0

What do the screens show for `CCOC(=O)C/C(C)=N/NC(=O)CN(c1ccc(Br)cc1)S(=O)(=O)c1ccccc1`?
KLF5 inhibitor: -29.5; BaF3 parental: 4.5; MT stabilizer: 1.6; IEC-6 tox: -0.4; Ba/F3 V617F tox: -2.8; b-catenin transl: -2.8

Results for Cc1ccc(CN(C(=O)COc2ccc(Br)cc2)C2CCS(=O)(=O)C2)o1 (configuration not stated) ?
KLF5 inhibitor: 6.5; IEC-6 tox: 9.4

What do the screens show for `Cc1cccc(-n2ncc3c2CCCC3NC(=O)c2ccc[n+]([O-])c2)c1C` (configuration not stated)?
KLF5 inhibitor: -28.6; IEC-6 tox: -5.9

What do the screens show for `COc1ccc(Cl)cc1NC(=O)CN(C)CC(=O)Nc1ccc(Br)cc1`?
KLF5 inhibitor: -16.1; BaF3 parental: 7.6; MT stabilizer: 1.9; IEC-6 tox: -1.0; Ba/F3 V617F tox: 4.7

What do the screens show for `CN1/C(=C\C=[N+](C)c2ccccc2)C(C)(C)c2ccccc21`?
KLF5 inhibitor: -20.5; BaF3 parental: 65.6*; MT stabilizer: 1.4; IEC-6 tox: 4.8; Ba/F3 V617F tox: 75.3*

How did Cc1cccc(N=C2NC(=O)/C(=C/c3cccn3C)S2)c1 do in these assays?
KLF5 inhibitor: -3.6; BaF3 parental: 2.0; IEC-6 tox: -1.7; Ba/F3 V617F tox: -2.8; b-catenin transl: -3.4

Results for CCOC(=O)N1CCC(N(CCN(C)C)C(=S)Nc2ccc(OCC)cc2)CC1 ?
KLF5 inhibitor: -17.2; BaF3 parental: 3.1; MT stabilizer: 2.4; IEC-6 tox: -0.4; Ba/F3 V617F tox: 1.1; b-catenin transl: -0.1

Results for C=CCNC(=S)/N=c1/ccccn1CCC ?
KLF5 inhibitor: -35.1; BaF3 parental: 56.5*; IEC-6 tox: 0.4; Ba/F3 V617F tox: 51.0*; b-catenin transl: 1.6

What do the screens show for `CCOC(=O)c1ccc(NC2c3ccccc3C(=O)N2c2cccnc2)cc1` (configuration not stated)?
KLF5 inhibitor: -7.3; BaF3 parental: 27.4*; MT stabilizer: 3.4; IEC-6 tox: 19.5; Ba/F3 V617F tox: 19.8; b-catenin transl: -0.3

What do the screens show for `Cc1cccc2[nH]c3c(N4CCC5(CC4)OCCO5)ncnc3c12`?
KLF5 inhibitor: -5.9; BaF3 parental: 11.5; MT stabilizer: 38.7*; IEC-6 tox: 17.9; Ba/F3 V617F tox: 1.7; b-catenin transl: 56.6*

What do the screens show for `O=C(CCl)Nc1cccc(-c2cnc3ccccc3n2)c1`?
KLF5 inhibitor: -136.8; BaF3 parental: 38.8*; MT stabilizer: 10.4; IEC-6 tox: 8.1; Ba/F3 V617F tox: 73.4*; b-catenin transl: 1.9

Results for Cc1ccnc(NC(=O)/C=C/c2cccs2)c1 ?
KLF5 inhibitor: -108.0; BaF3 parental: 6.8; MT stabilizer: 14.2*; IEC-6 tox: 6.7; Ba/F3 V617F tox: 3.3; b-catenin transl: 2.3

Results for Cc1nc2c3cc(F)ccc3n(Cc3ccccc3)c2s1 ?
KLF5 inhibitor: 36.7; BaF3 parental: 7.7; MT stabilizer: 28.0*; IEC-6 tox: 4.8; Ba/F3 V617F tox: 3.4; b-catenin transl: -0.3

What do the screens show for `CC1=CC(C)(C)N(S(=O)(=O)c2ccc(C)cc2)c2ccc(C)cc21`?
KLF5 inhibitor: 44.5; BaF3 parental: 36.5*; MT stabilizer: 10.2; IEC-6 tox: 10.2; Ba/F3 V617F tox: 50.5*

How did CC1=CC(=C2C=CC(=O)C=C2)C=C(C)N1C do in these assays?
KLF5 inhibitor: -14.8; BaF3 parental: 60.2*; IEC-6 tox: -2.1; Ba/F3 V617F tox: 72.8*; b-catenin transl: -0.1

What do the screens show for `Cc1ccc(NC(=S)N(CCCN2CCOCC2)Cc2ccco2)cc1`?
KLF5 inhibitor: -0.1; BaF3 parental: 2.5; MT stabilizer: 6.2; IEC-6 tox: -0.6; Ba/F3 V617F tox: -2.8; b-catenin transl: -1.7
